# Data from ChEMBL document CHEMBL4680093 (J Med Chem, 2016).
# pIC50: −log10 of the molar value.
# What was measured:
# [1] = In-vivo inhibition of 11beta-HSD1 activity in C57BL/6 mouse liver assessed as reduction in cortisone to-cortisol conversion at 30 mg/kg, po measured after 6 hrs by ELISA; format: functional; details: C57BL/6, Liver
# In short: (§1)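 Male C57BL/6 mice dosed orally once at 3, 10 or 30 mg/kg in sterile water containing 0.5% methylcellulose and 1% Tween80, then sacrificed at 2 or 6 h. Liver and epididymal fat pads incubated ex vivo in culture medium containing cortisone. Cortisol formed was measured by ELISA and reported as % inhibition versus vehicle.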
# [2] = In-vivo inhibition of 11beta-HSD1 activity in C57BL/6 mouse liver assessed as reduction in cortisone to-cortisol conversion at 30 mg/kg, po measured after 2 hrs by ELISA; format: functional; details: C57BL/6, Liver; in short: as §1
# [3] = Protein binding in mouse plasma; format: ADME, cell-free; details: read-out: PPB
# [4] = Metabolic stability in mouse liver microsomes assessed as compound remaining after 30 mins; format: ADME, Microsome; details: read-out: Stabilty
# [5] = biological target: Cytochrome P450 2C19 (Homo sapiens, UniProt P33261); assay: Inhibition of CYP2C19 in pooled human liver microsomes using mephenytoin as substrate in presence of NADPH incubated for 10 mins by LC-MS/MS analysis
# Sequence of Cytochrome P450 2C19 (P33261 whole entry): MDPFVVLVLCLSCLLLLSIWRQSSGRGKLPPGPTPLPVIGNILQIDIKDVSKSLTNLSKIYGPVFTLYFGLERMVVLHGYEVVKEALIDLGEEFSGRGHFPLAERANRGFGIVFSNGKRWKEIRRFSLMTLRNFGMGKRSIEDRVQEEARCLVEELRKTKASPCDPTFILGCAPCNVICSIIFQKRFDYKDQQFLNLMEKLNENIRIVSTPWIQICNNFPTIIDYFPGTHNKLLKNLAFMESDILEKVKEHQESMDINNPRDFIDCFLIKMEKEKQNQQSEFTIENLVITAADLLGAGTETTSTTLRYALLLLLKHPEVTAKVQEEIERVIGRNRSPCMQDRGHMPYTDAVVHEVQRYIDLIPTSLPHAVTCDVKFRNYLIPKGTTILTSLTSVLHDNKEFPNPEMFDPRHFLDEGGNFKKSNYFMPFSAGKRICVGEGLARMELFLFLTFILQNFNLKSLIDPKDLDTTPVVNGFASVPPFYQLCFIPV
# [6] = biological target: 11-beta-hydroxysteroid dehydrogenase 1 (Homo sapiens, UniProt P28845); assay: Inhibition of human 11beta-HSD1 expressed in microsomes; set-up: species or system Microsome
# Sequence of 11-beta-hydroxysteroid dehydrogenase 1 (P28845 whole entry): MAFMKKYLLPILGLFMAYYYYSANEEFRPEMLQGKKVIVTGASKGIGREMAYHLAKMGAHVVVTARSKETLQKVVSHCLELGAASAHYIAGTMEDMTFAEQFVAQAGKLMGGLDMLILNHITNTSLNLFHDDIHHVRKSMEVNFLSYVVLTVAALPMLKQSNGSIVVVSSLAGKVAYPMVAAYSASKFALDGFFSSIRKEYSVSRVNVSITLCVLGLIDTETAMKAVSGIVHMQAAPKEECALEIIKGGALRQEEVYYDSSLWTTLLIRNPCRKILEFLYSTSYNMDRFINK
# In short: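 HEK293 cell lysates (microsomal fractions) overexpressing human or mouse 11β-HSD1 were incubated with cortisone, a range of inhibitor concentrations and an NADPH regenerating system in sodium phosphate buffer at 37°C for 1 h. Cortisol in the supernatant was quantified by ELISA. Percent inhibition was fitted to a sigmoidal dose-response curve to give IC50.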
# [7] = biological target: T1, UDP-glucuronosyltransferase 1A1 (Homo sapiens, UniProt P22309); assay: Inhibition of UGT1A1 (unknown origin); format: ADME
# T1 sequence (P22309 whole entry): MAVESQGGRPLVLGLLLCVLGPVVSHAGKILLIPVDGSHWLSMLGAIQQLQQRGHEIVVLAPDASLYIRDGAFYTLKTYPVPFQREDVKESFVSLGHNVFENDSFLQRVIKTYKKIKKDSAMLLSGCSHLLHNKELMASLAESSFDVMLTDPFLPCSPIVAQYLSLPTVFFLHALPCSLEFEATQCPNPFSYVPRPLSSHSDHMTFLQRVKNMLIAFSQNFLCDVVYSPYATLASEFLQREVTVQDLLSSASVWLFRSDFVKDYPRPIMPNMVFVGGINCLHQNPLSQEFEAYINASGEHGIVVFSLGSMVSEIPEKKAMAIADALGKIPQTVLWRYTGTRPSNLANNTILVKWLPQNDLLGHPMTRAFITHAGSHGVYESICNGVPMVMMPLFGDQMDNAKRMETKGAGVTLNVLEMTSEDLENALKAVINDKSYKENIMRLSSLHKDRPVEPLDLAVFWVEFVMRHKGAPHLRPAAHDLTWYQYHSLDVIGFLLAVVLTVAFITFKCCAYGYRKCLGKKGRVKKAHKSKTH
# [8] = Inhibition of PDE3 (unknown origin); set-up: species or system Homo sapiens
# [9] = AUC in dog at 0.5 mg/kg, iv; format: ADME, organism-based, Canis lupus familiaris; set-up: dose 0.5 mg/kg; details: in vivo
# [10] = Tmax in mouse at 5 mg/kg, po; format: ADME, organism-based; details: in vivo
# In short: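 Single-dose PK study. The iv dose was given in 10% hydroxypropyl-β-cyclodextrin and the oral dose in 0.5% methylcellulose/1% Tween80. Mouse and rat received 1 mg/kg iv and 5 mg/kg po. Dog received 0.5 mg/kg iv and 4 mg/kg po. CL, Vss, t1/2, AUC, Cmax, tmax and F were derived.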
# [11] = Drug level in mouse adipose tissue at 10 mg/kg, po measured after 2 hrs post dose; format: ADME, organism-based; details: in vivo
# In short: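 C57BL/6 mice given a single oral 10 mg/kg dose in 0.5% methylcellulose plus 1% Tween80. Sacrifice at 2 h post-dose, with collection of brain, liver, adipose and plasma. Compound concentration expressed as nmol/g, along with tissue/plasma ratio.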
# [12] = Toxicity in dog assessed as induction of abnormal changes in cardiovascular system up to 400 mg/kg, po; format: organism-based, Canis lupus familiaris; details: in vivo
# In short: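 Dogs fitted with telemetry were given oral doses of up to 400 mg/kg. Cardiovascular and respiratory systems were monitored for abnormal changes.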
# [13] = Toxicity in male dog during 4-week repeated once daily oral-dose toxicity study; set-up: species or system Canis lupus familiaris; details: in vivo, time 4 weeks
# In short: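 Dogs of both sexes were dosed orally once daily for 4 weeks at 25, 100 and 400 mg/kg. Toxicity was assessed and the NOAEL determined.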
# [14] = test system: Mus musculus; assay: Improvement in lipid profile in C57BL/6-Lep^ob (ob/ob) mouse assessed as total cholesterol level at 20 mg/kg, po dosed once daily for 25 days (reference value: 286.6 +/- 6.3 mg/dl); format: functional; details: time 25 day
# [15] = test system: Mus musculus; assay: Improvement in lipid profile in C57BL/6-Lep^ob (ob/ob) mouse assessed as triglyceride level at 20 mg/kg, po dosed once daily for 25 days (reference value: 90.9 +/- 5.5 mg/dl); format: functional; details: time 25 day
# [16] = Reduction in nonfasting blood glucose level in C57BL/6-Lep^ob (ob/ob) mouse at 20 mg/kg, po dosed once daily for 25 days and co-treated with 300 mg/kg. po QD for 25 days metformin relative to control; set-up: scale not given: the % may be the effect or the level left; details: time 25 day
# [17] = test system: Mus musculus; assay: Improvement in lipid profile in C57BL/6-Lep^ob (ob/ob) mouse assessed as triglyceride level at 20 mg/kg, po dosed once daily for 25 days co-treated with 300 mg/kg. po QD for 25 days metformin (reference value: 90.9 +/- 5.5 mg/dl); details: time 25 day
# [18] = test system: Mus musculus; assay: Improvement in lipid profile in C57BL/6-Lep^ob (ob/ob) mouse assessed as total cholesterol level at 20 mg/kg, po dosed once daily for 25 days co-treated with 300 mg/kg. po QD for 25 days metformin (reference value: 286.6 +/- 6.3 mg/dl); details: time 25 day
smiles,measurement,setting,value
C[C@@H]1CN(c2ccc(S(C)(=O)=O)cc2F)CCN1c1nccc(C(=O)NC2C3CC4CC2CC(O)(C4)C3)n1 (stereo partly drawn),inhibition in vivo at 30 mg/kg,[1],92%
same,inhibition in vivo at 30 mg/kg,[2],91%
same,fraction unbound,[3],0.01
same,remaining at 0.5 h,[4],98%
same,pIC50,[5],< 5.00
same,pIC50,[6],8.54
same,pIC50,[7],5.25
same,pIC50,[8],5.27
same,AUC,[9],1470 ng·h/mL
same,Tmax,[10],1 h
same,Drug uptake,[11],6.64 nmol/g
same,Activity,[12],Non-Toxic
same,NOAEL at 672 h,[13],400 mg/kg
same,Activity,[14],230.6 mg/dL
same,Activity,[15],83.4 mg/dL
same,Activity,[16],33%
same,Activity,[17],84.1 mg/dL
same,Activity,[18],235 mg/dL
